Published values gathered from unrelated publications.

SMILES	target or system	assay	test system	setting	endpoint	value
NNC(=O)c1ccncc1	Mycolicibacterium phlei	microbial growth			MIC	> 8 µg/mL
[H]/N=C(/N)N[C@H]1[C@H](O)[C@@H](O)[C@H](O[C@@H]2O[C@@H](C)[C@](O)(C=O)[C@H]2O[C@@H]2O[C@@H](CO)[C@H](O)[C@@H](O)[C@@H]2NC)[C@@H](N/C(N)=N\[H])[C@@H]1O	Mycobacterium avium	microbial growth	ATCC25291		MIC	12.5 µg/mL
c1ccc(-c2ccc(C(c3ccccc3)n3ccnc3)cc2)cc1 (stereo not shown)	Vesicular stomatitis virus	viral entry, inhibitor	Vero C1008	pseudovirus	IC50	30 to 40 µM
CNCCN(C)C(=O)Oc1c(Br)c(C)nc(C)c1-c1ccc(Oc2ccc(OC(F)(F)F)cc2)cc1	HEK293	cell growth or viability			IC50	> 10 µM
N.N.[Cl][Pt][Cl]	SK-MEL-28	cell growth or viability, resazurin		dark	EC50	2800 nM
Oc1cccc(C2CCCN(CCc3c[nH]c4ccccc34)C2)c1 (stereo not shown)	HEK293	cell growth or viability			IC50	> 10 µM
O=c1c2ccccc2[se]n1-c1ccccc1	HEK293	cell growth or viability, MTT		125 µM, 72 h	inhibition	43%
Cc1cccc2c(CNCC3(N4CCCC4)COC3)c[nH]c12	GBM6	cell growth or viability		30 µM, 48 h	viability	60.4%
COc1cc(C)[nH]c(=O)c1CNC(=O)c1c(C)n([C@H](C)C2CCN(CC(F)(F)F)CC2)c2ccccc12	KARPAS-422	cell growth or viability		8 days	GI50	390 nM
Cc1nc(C)c(-c2ccc(Oc3ccc(OC(F)(F)F)cc3)cc2)c(OC(=O)N(CCNC(C)C)C(C)C)c1Br	HEK293	cell growth or viability			IC50	> 10 µM
Cc1ccc2c(CNCC3(N4CCCC4)COC3)c[nH]c2c1	GBM6	cell growth or viability		30 µM, 48 h	viability	60.6%
CCCCCCCc1cc(=O)c2ccccc2[nH]1	HEK293	cell growth or viability			IC50	> 10 µM
Cc1ccc(-c2nc3ccc(C)cn3c2CC(=O)N(C)C)cc1	Mycobacterium avium	microbial growth		6 days	MIC	> 50 µM
